Experimental findings from ChEMBL document CHEMBL4308913, “In silico, NMR and pharmacological evaluation of an hydroxyoxindole cholinesterase inhibitor” (Bioorg Med Chem, 2019) are described below.

The source made the active and inactive calls. The calls are words filed in the database; no cut-off is given here.

Data set [1] addresses T1, Cholinesterase (Equus caballus, UniProt P81908). Description: Inhibition of equine serum BuChE after 15 mins.
Data set [2] concerns the target Acetylcholinesterase (Electrophorus electricus, UniProt O42275). Description: Inhibition of electrophorus electricus AChE.
The nature of data set [3]: Toxicity against Artemia salina larvae assessed as larval mortality at 1000 ug/mL after 24 hrs relative to control. The format is organism-based. To be noted: in vivo, at 1000 µg/mL.
The target in data set [4] is Cholinesterase (Mus musculus, UniProt Q03311). Nature of the data set: Inhibition of BuChE in Swiss mouse liver homogenate by Ellman's assay. The format is tissue-based. In a few lines: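 Swiss mouse livers from 8-week-old males were washed in ice-cold 0.2 M potassium phosphate, pH 7.6, then homogenized 1:10 w/v in 0.1 M phosphate, pH 7.6. Homogenates were spun at 1000 g, 4 °C, 15 min. Compounds were made up in 0.2 M phosphate, pH 7.6. Activity was read by modified Ellman's method, with protein by Lowry. IC50 came from dose-response, triplicate means ± SD.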

Data set [5] in a line: Acute oral toxicity in Swiss mouse by OECD up and down test guideline method. To be noted: in vivo.
The target in data set [6] is Cholinesterase (Equus caballus) (UniProt P81908). Nature of the data set: Competitive inhibition of equine BuChE by Cornish-Bowden analysis.
Data set [7] has as its target T1, Cholinesterase. Nature of the data set: Reversible competitive inhibition of equine BuChE by Lineweaver-burk plot analysis.
For data set [8], the target named is T2, Acetylcholinesterase (Mus musculus, UniProt P21836).
T2 sequence (P21836 whole entry): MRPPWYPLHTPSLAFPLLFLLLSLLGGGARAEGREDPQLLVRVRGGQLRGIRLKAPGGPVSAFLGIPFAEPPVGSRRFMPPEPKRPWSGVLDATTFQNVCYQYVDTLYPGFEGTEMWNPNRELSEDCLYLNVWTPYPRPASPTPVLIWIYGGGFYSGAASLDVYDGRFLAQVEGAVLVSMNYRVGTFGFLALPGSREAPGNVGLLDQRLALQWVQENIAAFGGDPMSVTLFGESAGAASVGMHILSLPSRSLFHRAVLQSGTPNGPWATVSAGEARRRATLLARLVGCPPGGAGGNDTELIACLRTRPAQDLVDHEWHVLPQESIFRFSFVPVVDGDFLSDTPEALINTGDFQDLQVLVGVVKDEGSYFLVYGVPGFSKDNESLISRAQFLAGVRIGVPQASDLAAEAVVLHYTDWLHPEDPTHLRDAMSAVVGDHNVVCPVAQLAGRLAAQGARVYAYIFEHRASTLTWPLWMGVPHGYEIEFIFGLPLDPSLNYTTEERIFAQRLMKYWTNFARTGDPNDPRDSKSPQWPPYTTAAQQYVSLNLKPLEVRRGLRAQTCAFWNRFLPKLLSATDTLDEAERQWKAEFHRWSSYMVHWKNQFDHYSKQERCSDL
Description: Inhibition of AChE in Swiss mouse liver homogenate using acetylthiocholine iodide as substrate by Ellman's assay. In general terms: In Ellman's method for cholinesterases, released thiocholine reacts with DTNB.

For data set [9], the system named is Mus musculus. Description: In vivo inhibition of BuChE in Swiss mouse liver at 3 to 6 mg/kg, iv by Ellman's assay. It is filed as functional, organism-based.
The target of data set [10] is T1, Cholinesterase. Description: Inhibition of equine serum BuChE.
The nature of data set [11]: Acute toxicity in iv dosed Swiss mouse. The following applies: in vivo.
The subject of data set [12] is Artemia salina. Description: Toxicity against Artemia salina larvae assessed as larval mortality at 100 ug/mL after 24 hrs relative to control. It is filed as organism-based. To be noted: in vivo.
In data set [13] the test system is Artemia salina. Nature of the data set: Toxicity against Artemia salina larvae assessed as larval mortality after 24 hrs. It is filed as organism-based. The following applies: in vivo. In a few lines:
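A. salina nauplii were run per the Artoxkit M protocol: samples in saline were diluted 1:10 into saline medium, 10 larvae per well. Plates were held 24 h at 25 °C, and dead nauplii were counted by stereomicroscope. There were nine repeats per concentration, and LC50 came from dose-response. Negative controls were saline with and without 5% DMSO; potassium dichromate positive control ran 3.125–150 μg mL-1.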

Acetylcholinesterase (Electrophorus electricus, UniProt O42275), sequence (O42275 whole entry): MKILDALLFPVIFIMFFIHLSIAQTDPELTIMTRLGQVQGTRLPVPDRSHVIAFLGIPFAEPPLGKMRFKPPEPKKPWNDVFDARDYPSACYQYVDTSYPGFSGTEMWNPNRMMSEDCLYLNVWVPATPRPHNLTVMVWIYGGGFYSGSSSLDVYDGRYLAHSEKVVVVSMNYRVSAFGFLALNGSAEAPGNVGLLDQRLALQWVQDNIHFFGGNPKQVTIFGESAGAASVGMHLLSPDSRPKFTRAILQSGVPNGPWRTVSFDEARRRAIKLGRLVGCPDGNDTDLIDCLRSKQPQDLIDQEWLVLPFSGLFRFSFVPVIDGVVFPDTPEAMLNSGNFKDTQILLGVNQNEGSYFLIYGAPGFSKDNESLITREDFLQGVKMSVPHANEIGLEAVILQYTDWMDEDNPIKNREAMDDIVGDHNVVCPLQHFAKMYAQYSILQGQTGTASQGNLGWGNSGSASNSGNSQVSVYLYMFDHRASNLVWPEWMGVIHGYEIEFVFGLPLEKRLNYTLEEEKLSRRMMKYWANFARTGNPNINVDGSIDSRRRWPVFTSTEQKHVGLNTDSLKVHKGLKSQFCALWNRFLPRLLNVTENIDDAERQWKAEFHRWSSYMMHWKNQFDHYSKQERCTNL
T1 sequence (P81908 whole entry): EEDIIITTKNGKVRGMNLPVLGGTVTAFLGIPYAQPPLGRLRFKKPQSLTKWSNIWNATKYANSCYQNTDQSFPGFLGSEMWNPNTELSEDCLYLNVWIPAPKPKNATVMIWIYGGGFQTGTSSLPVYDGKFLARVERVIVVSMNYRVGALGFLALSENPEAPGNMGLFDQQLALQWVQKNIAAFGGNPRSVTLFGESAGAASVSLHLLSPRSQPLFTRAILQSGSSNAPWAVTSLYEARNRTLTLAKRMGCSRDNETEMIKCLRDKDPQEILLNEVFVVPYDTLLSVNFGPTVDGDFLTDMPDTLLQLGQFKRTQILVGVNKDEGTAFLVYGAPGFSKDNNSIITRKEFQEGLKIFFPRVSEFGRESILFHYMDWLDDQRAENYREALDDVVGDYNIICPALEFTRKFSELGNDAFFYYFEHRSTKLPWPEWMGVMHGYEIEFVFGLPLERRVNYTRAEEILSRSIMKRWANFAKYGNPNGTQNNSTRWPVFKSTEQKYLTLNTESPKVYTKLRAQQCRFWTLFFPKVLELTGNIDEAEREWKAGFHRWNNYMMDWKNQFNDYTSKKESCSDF
Cholinesterase (Mus musculus, UniProt Q03311), sequence (Q03311 whole entry): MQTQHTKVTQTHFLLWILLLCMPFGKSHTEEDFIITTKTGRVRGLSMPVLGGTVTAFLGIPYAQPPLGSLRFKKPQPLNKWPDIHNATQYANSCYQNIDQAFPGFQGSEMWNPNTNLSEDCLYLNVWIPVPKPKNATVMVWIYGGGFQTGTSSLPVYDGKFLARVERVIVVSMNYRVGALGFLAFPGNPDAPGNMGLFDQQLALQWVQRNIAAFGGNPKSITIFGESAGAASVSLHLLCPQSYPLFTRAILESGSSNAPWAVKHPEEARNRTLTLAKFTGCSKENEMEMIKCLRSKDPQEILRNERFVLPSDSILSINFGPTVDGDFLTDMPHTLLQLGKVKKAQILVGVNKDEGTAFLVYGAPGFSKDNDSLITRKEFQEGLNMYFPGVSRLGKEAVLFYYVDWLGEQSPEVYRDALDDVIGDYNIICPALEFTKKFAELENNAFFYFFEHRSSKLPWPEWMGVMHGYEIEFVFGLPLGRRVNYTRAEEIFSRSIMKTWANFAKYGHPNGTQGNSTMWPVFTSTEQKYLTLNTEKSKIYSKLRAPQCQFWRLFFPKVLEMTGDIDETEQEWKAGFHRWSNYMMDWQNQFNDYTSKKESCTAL
Cholinesterase (Equus caballus), sequence (P81908 whole entry): as the sequence (P81908 whole entry) above

Broadly, the IC50 is the concentration at which inhibition is half-maximal. For the molecule `O=C1N(CC2CCN(Cc3ccccc3)CC2)c2ccccc2C1(O)c1ccccc1` (racemic), the results for the IC50 in [1] and in data set [2] were 6.61 µM and 193 µM, respectively.

In general, mortality refers to the share of the test organisms that died. Usually LD50 stands for the dose expected to kill half of the subjects tested. Read a low LD50 as a more toxic substance. One may read the Ki as the dissociation constant of the complex between target and ligand, obtained from inhibition or displacement. A higher Ki goes with a looser hold on the target. Regarding `Cl.O=C1N(CC2CCNCC2)c2ccccc2C1(O)c1ccccc1` (racemic), in data set [3], the mortality at 24 h, 1000 ug/mL amounted to 5%. The IC50 in [4] turned out to be 435 µM; in [8] it was 565 µM; in data set [2], 500 µM; in [10], 18.3 µM. This molecule showed an LD50 in [5] of 100 mg/kg. Moreover, the inhibition entry in [6] and in data set [9] was “Active” throughout. For the same molecule, the Ki in data set [7] is 41 µM.

Turning to `O=C1N(Cc2ccccc2)c2ccccc2C1(O)c1ccccc1` (racemic), the IC50 in [2] is 237 µM; in data set [10] it was 7.41 µM.

As to `COc1cc2c(cc1OC)C(=O)C(CC1CCN(Cc3ccccc3)CC1)C2` (stereo not drawn) [DONEPEZIL], the mortality at 24 h, 1000 ug/mL in data set [3] was 26%. Moreover, in data set [11], the LD50 is 3.7 mg/kg. In data set [9], the inhibition result was “Active”.

What is called LC50 is the concentration that kills 50% of the test population. As for POTASSIUM DICHROMATE, the Activity in data set [12] is given as 100%. Also, in [13], the LC50 came to 15.04 µg/mL.
